Sampled rows, rich in hits. Any-hit rate of the full collection: about 3.7%.
JMJD2C inh – inhibitors of human GASC-1 (JMJD2C) demethylase; Q9H3R0; GST-JMJD2C(1-420) H3K9me3 demethylation, DELFIA europium; inhibition, % at 2.35 µM; hit rate 0.069% among 330,000;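 active = more than half of a compound's replicate wells show inhibition beyond 50%, single wells judged on their own value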;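 also: signal counts dimethyl H3K9 product captured on neutravidin plate; 0% = median of DMSO wells and 100% = 0.3 times that DMSO median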
SR-BI DiI inh – inhibitors of mouse SR-BI mediated HDL lipid uptake; hit rate 0.96% among 320,000; AID 488896; inhibition, % at 12.5 µM; ldlA[mSR-BI] CHO cells, DiI-HDL uptake fluorescence, 3 h;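 active = mean replicate inhibition of at least 70% and a set share of replicates each scoring 70 or more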;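 also: 0% = median of neutral control wells and 100% = median of positive control wells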
AHR act – activates the human aryl hydrocarbon receptor; AHR-responsive luciferase reporter cells, luminescence; activation, % at 5 µM; hit rate 2.5% among 320,000; in the data active = activation above about 47%;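 also: 0% = vehicle wells and 100% = reference agonist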
Target sequence (P35869 whole entry, looked up): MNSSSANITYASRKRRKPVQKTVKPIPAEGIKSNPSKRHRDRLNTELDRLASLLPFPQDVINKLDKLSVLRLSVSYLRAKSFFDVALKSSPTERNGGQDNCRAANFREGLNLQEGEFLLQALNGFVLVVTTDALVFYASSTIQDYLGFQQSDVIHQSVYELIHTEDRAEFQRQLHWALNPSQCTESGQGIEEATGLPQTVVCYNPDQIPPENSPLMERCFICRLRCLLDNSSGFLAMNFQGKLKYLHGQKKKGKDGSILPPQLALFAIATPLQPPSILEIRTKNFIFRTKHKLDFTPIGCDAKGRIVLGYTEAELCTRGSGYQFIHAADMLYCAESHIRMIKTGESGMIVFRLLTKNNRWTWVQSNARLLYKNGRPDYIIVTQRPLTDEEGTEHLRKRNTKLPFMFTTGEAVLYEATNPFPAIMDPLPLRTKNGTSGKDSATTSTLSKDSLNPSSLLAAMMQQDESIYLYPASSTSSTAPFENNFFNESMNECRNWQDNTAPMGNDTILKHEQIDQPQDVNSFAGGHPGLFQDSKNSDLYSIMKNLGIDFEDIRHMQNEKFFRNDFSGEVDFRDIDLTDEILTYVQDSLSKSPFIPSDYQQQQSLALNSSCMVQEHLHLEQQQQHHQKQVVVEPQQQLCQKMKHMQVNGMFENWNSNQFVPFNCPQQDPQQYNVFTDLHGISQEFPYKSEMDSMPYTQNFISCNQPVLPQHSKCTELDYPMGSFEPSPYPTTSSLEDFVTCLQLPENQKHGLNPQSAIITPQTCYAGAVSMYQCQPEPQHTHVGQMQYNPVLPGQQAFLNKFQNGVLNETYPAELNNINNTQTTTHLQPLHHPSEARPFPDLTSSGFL
FXN GAA850 act – increases GAA850 frataxin promoter reporter activity; hit rate 0.56% among 360,000; activation, % at 6 µM; HEK293 lucGAA850 FXN promoter luciferase reporter, 24 h; percent of 10 µM SAHA response;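 active = activation above the average of all compounds screened plus 3 SD, cutoff fixed separately per campaign, cut at about 7.5% in these data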;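 also: 0% = DMSO wells and 100% = 10 µM SAHA wells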
SR-BI DiI-HDL act – SR-BI HDL lipid transfer activation | CHO ldlA[mSR-BI] cells, DiI-HDL uptake fluorescence, 3 h; 100 = double the neutral-control signal | activation, % at 12.5 µM | hit rate 0.096% among 320,000 | AID 504775;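 active = mean replicate activation of at least 60% and every replicate at or above 60%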;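 also: 0% = median plate neutral-control signal and 100% = twice that signal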
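Test system: SR-BI-overexpressing, LDLR-lacking CHO cells; Also added: labelled HDL, 10 µg/mL; Measured by: bottom-read cell fluorescence after medium removal, ex 550/em 595 nm; Timing: 3 h uptake period with compound, 37 °C; Buffer or medium: F12, 0.5% BSA, 25 mM HEPES; Doses: single compound concentration, delivered by pin transfer.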
GAA30 FXN cntr – GAA30 FXN promoter activation counter-screen | shares compounds with FXN GAA850 act | HEK293 lucGAA30 FXN promoter luciferase, 24 h; DMSO = 0%, 5 µM ipriflavone = 100% | activation, % at 6 µM | hit rate 66% among 1,900;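 active = mean activation above the mean of solvent-only control wells plus 3 SD, cut at about 22% in these data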;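 also: counterscreen of GAA850 promoter hits where activity marks nonselective or luminescence artifacts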
GAA850 confirm – GAA850 FXN promoter activation confirmation | shares compounds with FXN GAA850 act | HEK293 lucGAA850 FXN promoter luciferase reporter, 24 h; 100% = activation by SAHA | activation, % at 6 µM | hit rate 86% among 1,900 | AID 588351;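 active = mean activation above a set limit taken from the primary screen, cut at about 8% in these data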;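 also: 0% = DMSO wells and 100% = 10 µM SAHA wells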
The depositor's hits bear a star; u = inconclusive; x = not tested or not shown.

SMILES | JMJD2C inh | SR-BI DiI inh | AHR act | FXN GAA850 act | SR-BI DiI-HDL act | GAA30 FXN cntr | GAA850 confirm
Cc1c(C(=O)NCc2cccnc2)sc2nc(-c3ccccc3)cn12 | 8 | 21 | 12 | 5 | -21 | x | x
CN(C)c1nc(OCCOC(=O)Nc2ccc(Cl)cc2Cl)nc(N(C)C)n1 | -23 | 9 | -2 | 0 | -9 | x | x
N/C(=N/OC(=O)c1ccccc1Cl)c1ncc([N+](=O)[O-])s1 | -1 | -7 | 54* | 15* | 7 | 103* | 51*
CCOc1ccc(/C=N/Nc2ccccn2)cc1OC | -11 | -16 | 38 | 6 | 16 | x | x
O=c1oc2ccccc2cc1-c1nc2ccccc2o1 | 5 | -13 | 16 | 8.4* | 13 | 122* | 37*
O=C(NCCCN1CCOCC1)c1cc(-c2ccc(F)cc2)on1 | 1 | -28 | -6 | 9.9* | 28 | 48* | 18*
O=C(CN1C(=O)C2CC=CCC2C1=O)OCCN1C(=O)c2ccccc2C1=O (stereo not given) | 6 | -2 | -1 | 3 | 2 | x | x
O=c1c2ccccc2[nH]c2ccc(O)cc12 | 0 | -9 | 12 | 8.2* | 9 | 39* | 18*
Cc1nn(-c2ccc(Cl)cc2)c(NC(=O)C(C)C)c(-c2ccccc2)c1=O | 6 | -6 | 2 | -1 | 6 | x | x
COc1cccc(C(=O)c2sc(NC(C)C)nc2N)c1 | 4 | -6 | 29 | 12* | 6 | 69* | 89*
CCOC(=O)NC(=O)/C(C#N)=C\Nc1ccc(Cl)cc1Cl | 4 | 7 | 6 | 8.3* | -7 | 22 | 5
Cc1c(Nc2nc(C(F)(F)F)nc3ccccc23)c(=O)n(-c2ccccc2)n1C | 3 | 10 | 11 | 2 | -10 | x | x
O=C(N/N=C\c1cn[nH]c1-c1ccccc1)c1cccs1 | 0 | 11 | 30 | 3 | -11 | x | x
Cc1ccc(Nc2nc(N)nc(CSc3nc4ccccc4s3)n2)cc1 | 9 | -13 | 18 | 11* | 13 | 40* | 22*
CC1(C(=O)Nc2cccc3ccccc23)CCN1C(=O)Cc1ccccc1Cl (stereo not given) | x | x | x | -1 | x | x | x
Cc1ccc(C)c(Nc2c([N+](=O)[O-])cc(C(=O)N3CC(=O)Nc4ccccc43)cc2[N+](=O)[O-])c1 | 5 | u | 5 | -1 | -72 | x | x
Cc1ccc(-n2nc3ccc(NC(=O)C(C)C)cc3n2)cc1 | 25 | 1 | 40 | 7.9* | -1 | 106* | 38*
C=CCn1nnc2sc3c(c2c1=O)CCC(C)C3 (stereo not given) | 1 | -21 | -2 | 8.7* | 21 | 71* | 30*
COc1cc2c(c(OCC(=O)NC(C)C)c1)C(=O)O[C@@H](C)CCCC(=O)CCCCC2 | -8 | 4 | 1 | 12* | -4 | 23* | 9.8*
O=C(Nc1nnc(C2CCCCC2)s1)c1cccs1 | -3 | -13 | 77* | 7.8* | 13 | 95* | 27*
CC(O)CNc1ncnc2cc(-c3ccc(F)cc3)sc12 (stereo not given) | -1 | 46 | 14 | 10* | -46 | 75* | 30*
Cc1ccc([N+](=O)[O-])cc1N/C=C/C(=O)c1ccco1 | 4 | 32 | 17 | 9.3* | -32 | 27* | 25*
CCN(CC(O)c1cccc(O)c1)C(=O)C12CC3CC(CC(C3)C1)C2 (stereo not given) | -11 | -30 | 0 | 19* | 30 | 33* | 23*
COCCn1c(SCC(=O)NCCCN2CCCC2=O)nc2ccccc2c1=O | 5 | -13 | -2 | -1 | 13 | x | x
Cc1ccc(OCCn2cnc3c(N)ncnc32)cc1 | 31 | -11 | -1 | 8.0* | 11 | -8 | 9.8*
SMILES | JMJD2C inh | SR-BI DiI inh | AHR act | FXN GAA850 act | SR-BI DiI-HDL act | GAA30 FXN cntr | GAA850 confirm
COC(=O)[C@@]1(Cc2ccc(OC)cc2)[C@H]2c3cc(C(=O)N(C)C)[nH]c3C[C@H]2CN1C(=O)c1ccccc1 | 0 | 30 | 1 | -1 | -30 | x | x
COc1cc2c(O)c3c(c(-c4ccc5c(c4)OCO5)c2cc1OC)C(=O)OC3 | -5 | -15 | 1 | 20* | 15 | -8 | 27*
Cn1c(=O)[nH]c(=O)c2c1nc([N+](=O)[O-])n2Cc1ccccc1 | 12 | 5 | -2 | 8.5* | -5 | -121 | -30
OCC(O)/C=N/Nc1nc(Nc2ccccc2)nc(Nc2ccccc2)n1 (stereo not given) | -5 | -4 | 36 | 2 | 4 | x | x
CCCCC1(Cc2ccc([N+](=O)[O-])cc2)C(=O)N(c2ccccc2)N(c2ccccc2)C1=O | 9 | -42 | -2 | 9.5* | 42 | 14 | 7
COC(=O)c1ccccc1N=Nc1c(N)n[nH]c1N | 10 | -2 | 14 | 1 | 2 | x | x
CCC(C)(C)n1nnnc1C(c1ccccc1F)N1CCN(C(=O)c2ccco2)CC1 (stereo not given) | 8 | x | 0 | 1 | x | x | x
CCOC(=O)N1CCN(C(=O)c2cc3cc(Cl)ccc3[nH]2)CC1 | 5 | 5 | x | 1 | -5 | x | x
CON(C)c1nc(OCCNC(=O)OCc2ccc(Cl)cc2C)nc(N(C)C)n1 | 1 | 42 | -1 | 12* | -42 | 21 | 6
CCC(Sc1nnc(C)c(=O)[nH]1)C(=O)Nc1cccc2ccccc12 (stereo not given) | 12 | x | 1 | 0 | x | x | x
CC(=O)Nc1ccc(NC(=O)/C=C/c2cccc(C(F)(F)F)c2)cc1 | -14 | 11 | 7 | 0 | -11 | x | x
CC(=O)Nc1c(-c2ccc(F)cc2)nc2ccccn12 | 1 | -23 | -1 | 1 | 23 | x | x
O=c1oc2ccc3ccccc3c2cc1-c1nc2ccccc2o1 | 8 | -28 | 41 | -1 | 28 | x | x
Cn1ncc([N+](=O)[O-])c1C(=O)Nc1ccccc1 | -14 | -4 | 27 | 1 | 4 | x | x
COc1ccc(CCNC(=O)CSc2ccc3ccccc3c2)cc1OC | 9 | -5 | 6 | -1 | 5 | x | x
Nc1cccn2c(-c3ccc(Cl)c(Cl)c3)cnc12 | 7 | 44 | 22 | 12* | -44 | 111* | 43*
COc1ccc(CCNC(=O)c2ccccc2NC(=O)CN2CCN(c3ccccc3O)CC2)cc1 | x | 34 | x | -5 | -34 | x | x
Cc1ccc(C(=O)Nc2c(-c3cccs3)nc3cc(C)ccn23)cc1 | 1 | -27 | 4 | 0 | 27 | x | x

High-throughput results from PubChem.
